Paper PMC2645950 (Journal of medicinal chemistry, 2008)
Where a chain is given by its changes, count along the chain named. pIC50: −log10 of the molar value. Blank lines part the entries; values can stand above or below the molecule they belong to.

Tests used:
[1] = target: T1, human alkyltransferase (wild type) (Homo sapiens, UniProt P16455); assay: Inactivation of purified recombinant human alkyltransferase in vitro; type: biochemical; conditions: for less effective than BG: ortho-substituted BG derivatives
T1 sequence (P16455 1-207): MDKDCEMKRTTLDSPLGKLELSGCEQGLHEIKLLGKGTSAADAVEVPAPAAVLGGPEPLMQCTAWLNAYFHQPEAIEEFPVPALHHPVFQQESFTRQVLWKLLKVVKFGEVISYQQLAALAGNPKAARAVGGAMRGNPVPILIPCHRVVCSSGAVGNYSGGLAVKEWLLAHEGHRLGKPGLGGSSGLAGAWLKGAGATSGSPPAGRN

[2] = Stability in aqueous solution; type: physicochemical; conditions: for rearrangement to N^6-substituted 2-aminoadenine in heated water: heating
[3] = target: T2, S159A mutant alkyltransferase (Homo sapiens, UniProt P16455, S159A); assay: Inactivation of purified S159A mutant alkyltransferase in vitro; type: biochemical; conditions: 30 min at 37°C
T2 sequence (P16455 1-207 S159A): T1 sequence (P16455 1-207) with S159A

[4] = target: T1, human alkyltransferase (wild type); conditions: cited from earlier work
alkyltransferase = conditions: BG free base; cited from earlier work
Solubility = type: physicochemical; conditions: at physiological pH
HT29 cells = assay: Sensitization of HT29 cells to killing by BCNU; type: cell-based, human; conditions: 2 h exposure prior to 40 μM BCNU; colony forming assay
Summary of the method: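 HT29 cells in RPMI 1640 with 10% FBS. 24 h after plating, cells get test compound at varied concentrations for 2 h, then 40 μM BCNU for 2 h. Medium is then replaced with inhibitor-containing, BCNU-free medium for 16–18 h. Cells are replated at 250–1000 per 25 cm2 flask and grown 8 days. Colonies are saline-washed, stained with 0.5% crystal violet in ethanol, and counted.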

inhibition at 1000 µM ([1]; read-out: inhibition of alkyltransferase): < 10%
Structure (SMILES): Nc1nc(NCc2ccccc2CO)c2[nH]cnc2n1 [Compound 7, N^6-[2-(Hydroxymethyl)benzyl]-2-aminoadenine]

less effective than BG [1]: > 200 fold
Structure (SMILES): Cc1ccccc1COc1nc(N)nc2nc[nH]c12 [Compound 6, O^6-[2-(Methyl)benzyl]guanine]

half life of rearrangement of 3 to 7 ([2]; aqueous solution, 37°C (0.1 M sodium phosphate buffer pH 7.4, followed by UV, first order kinetics)): 51 h | less effective than BG [1]: > 200 fold
Structure (SMILES): NCc1ccccc1COc1nc(N)nc2nc[nH]c12 [Compound 3, O^6-[2-(Aminomethyl)benzyl]guanine]

pIC50 ([3]; ED50 + DNA, + DNA): 7.55 | pIC50 ([3]; ED50 No DNA, no DNA): 6.80 | rearrangement to N^6-substituted 2-aminoadenine in heated water [2]: not observed
Structure (SMILES): NCc1ccc(COc2nc(N)nc3nc[nH]c23)cc1 [Compound 1, O^6-[4-(Aminomethyl)benzyl]guanine]

Structure (SMILES): Nc1nc(OCc2ccccc2)c2nc[nH]c2n1 [BG, O^6-Benzylguanine]
enhancement of inactivation of alkyltransferase by the presence of DNA [4]: 3–4 fold | rate constant for the reaction (alkyltransferase): ~600 M⁻¹ s⁻¹

solubility relative to BG (Solubility): approx. 1000 times | rearrangement to N^6-substituted 2-aminoadenine in heated water [2]: not observed
Structure (SMILES): NCc1cccc(COc2nc(N)nc3nc[nH]c23)c1 [Compound 2, O^6-[3-(Aminomethyl)benzyl]guanine]
sensitizing HT29 cells to BCNU (HT29 cells): much more effective than compound 1
